# Calls of active or inactive are those of the source. The calls are words filed in the database; no cut-off is given here.
# Assays:
# [1] = Antioxidant activity assessed as AAPH radical scavenging activity after 3 hrs; assay type: functional
# Summary of the method: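 Ethyl linoleate (50 mM) oxidized with AAPH (10 mM) in 0.3 M Tween 20/0.05 M phosphate buffer (pH 7.4) micelles; test sample 0.10 mM final (from DMSO stock). Incubation 37 °C, dark, with shaking, 3 h. Aliquot quenched into methanolic trolox; ethyl linoleate hydroperoxide quantified by reverse-phase HPLC at 234 nm from a peak-area calibration equation.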
# [2] = test system: Radical scavenging activity; experiment: Antioxidant activity assessed as DPPH radical scavenging activity; assay type: functional
# Summary of the method: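 Test sample at 20 µM final mixed with DPPH (0.1 mM); stood 0.5 h at 25 °C, then absorbance read at 517 nm. Activity expressed as decrease of absorbance: DPPH blank minus (DPPH + sample) plus sample-only absorbance.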
SMILES,Activity [1],Activity [2]
"COc1cc(C(O)[C@H]2COC[C@@H]2[C@@H](O)c2ccc(O)c(OC)c2)ccc1O (single isomer, unassigned)",Active,Active
COc1cc(C[C@H]2COC[C@@H]2C(=O)c2ccc(O)c(OC)c2)ccc1O,Active,Active
COc1cc([C@@H]2c3cc(O)c(OC)cc3C[C@H]3COC[C@H]32)ccc1O,Active,Active
COc1cc(C[C@H]2COC[C@@H]2[C@@H](O)c2ccc(O)c(OC)c2)ccc1O,Active,Active
COc1cc(C[C@H]2COC(=O)[C@@H]2Cc2ccc(O)c(OC)c2)ccc1O,Active,Active
COc1cc([C@@H](O)[C@H]2COC[C@@H]2[C@H](O)c2ccc(O)c(OC)c2)ccc1O,Active,Active
COc1cc(C[C@H]2COC[C@@H]2Cc2ccc(O)c(OC)c2)ccc1O,Active,Active
COc1cc(C[C@H]2COC[C@@H]2[C@H](O)c2ccc(O)c(OC)c2)ccc1O,Active,Active

# Source: ChEMBL document CHEMBL1148990, “Effect of benzylic oxygen on the antioxidant activity of phenolic lignans” (J Nat Prod, 2005)
